ChEMBL document CHEMBL1144466, “Mutant prevention concentrations of fluoroquinolones for Enterobacteriaceae expressing the plasmid-carried quinolone resistance determinant qnrA1” (2007)
Converted amounts (≈) assume the structure as drawn.

Key:
Klebsiella pneumoniae [1] = test: Antimicrobial activity against qnrA1 expressing Klebsiella pneumoniae UAB1 expressing porins by microdilution method; format: functional; details: for MIC: Klebsiella pneumoniae, UAB1
Klebsiella pneumoniae [2] = test: Antimicrobial activity against qnrA1 expressing Klebsiella pneumoniae UAB1 GyrA/ParC mutant expressing porins by microdilution method; format: functional
Klebsiella pneumoniae [3] = test: Antimicrobial activity against qnrA1 expressing Klebsiella pneumoniae N5 expressing porins by microdilution method; format: functional; details: for MIC: Klebsiella pneumoniae, N5
Method in brief: (§1)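 Microdilution MICs (μg/ml) of ciprofloxacin, levofloxacin or moxifloxacin against Enterobacteriaceae strains differing in qnrA1 carriage: qnrA1 cloned in pACYC184 in E. coli DH10B, natural qnrA1 plasmids transferred to E. coli J53, clinical K. pneumoniae, and qnrA1-negative isogenic controls.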

Klebsiella pneumoniae [4] = test: Antimicrobial activity against qnrA1 expressing Klebsiella pneumoniae N5 GyrA/ParC mutant expressing porins by microdilution method; format: functional
Klebsiella pneumoniae [5] = test: Antimicrobial activity against qnrA1 expressing Klebsiella pneumoniae1960 GyrA Ser83Phe mutant expressing porins by microdilution method; format: functional; details: for MIC: Klebsiella pneumoniae
Klebsiella pneumoniae [6] = test: Antimicrobial activity against qnrA1 expressing Klebsiella pneumoniae 1960 GyrA Ser83Phe/ParC mutant expressing porins by microdilution method; format: functional
Method in brief: (§2)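 Mutants were selected on Mueller-Hinton agar containing ciprofloxacin or moxifloxacin, with colonies allowed to grow for up to 96 h. Colonies recovered one concentration step below the MPC were tested for ciprofloxacin MIC (μg/ml) by microdilution.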

Klebsiella pneumoniae [7] = test: Antimicrobial activity against qnrA1 expressing Klebsiella pneumoniae 1132 expressing porins by microdilution method; format: functional; details: for MIC: Klebsiella pneumoniae; method in brief: as §1
Klebsiella pneumoniae [8] = test: Antimicrobial activity against qnrA1 expressing Klebsiella pneumoniae 1132 GyrA/ParC mutant expressing porins by microdilution method; format: functional
Escherichia coli [9] = test: Antimicrobial activity against Escherichia coli DH10B expressing porins by microdilution method; format: functional; details: for MIC: Escherichia coli, DH10B; method in brief: as §1
Escherichia coli [10] = test: Antimicrobial activity against Escherichia coli DH10B/pACYC184 expressing porins by microdilution method; format: functional; details: for MIC: Escherichia coli, DH10B; method in brief: as §1
Escherichia coli [11] = test: Antimicrobial activity against qnrA1 expressing Escherichia coli DH10B expressing porins by microdilution method; format: functional; details: for MIC: Escherichia coli, DH10B; method in brief: as §1
Escherichia coli [12] = test: Antimicrobial activity against Escherichia coli J53 expressing porins by microdilution method; format: functional; method in brief: as §1
Escherichia coli [13] = test: Antimicrobial activity against qnrA1 expressing Escherichia coli J53/pMG252 expressing porins by microdilution method; format: functional; details: for MIC: Escherichia coli, J53; method in brief: as §1
Escherichia coli [14] = test: Antimicrobial activity against qnrA1 expressing Escherichia coli J53/pN5 expressing porins by microdilution method; format: functional; details: for MIC: Escherichia coli, J53; method in brief: as §1
Escherichia coli [15] = test: Antimicrobial activity against qnrA1 expressing Escherichia coli J53/p1960 expressing porins by microdilution method; format: functional; details: for MIC: Escherichia coli, J53; method in brief: as §1
Escherichia coli [16] = test: Antimicrobial activity against Escherichia coli J53/p1132 negative expressing porins by microdilution method; format: functional; method in brief: as §1
Klebsiella pneumoniae [17] = test: Antimicrobial activity against Klebsiella pneumoniae C2 GyrA Ser83Phe/ParC mutant expressing porins by microdilution method; format: functional; method in brief: as §2
Klebsiella pneumoniae [18] = test: Antimicrobial activity against Klebsiella pneumoniae C2/pMG252 GyrA Ser83Phe mutant expressing porins by microdilution method; format: functional; details: for MIC: Klebsiella pneumoniae, C2
Klebsiella pneumoniae [19] = test: Antimicrobial activity against Klebsiella pneumoniae C2/pMG252 GyrA Ser83Phe/ParC mutant expressing porins by microdilution method; format: functional; method in brief: as §2
Klebsiella pneumoniae [20] = test: Antimicrobial activity against Klebsiella pneumoniae C2 GyrA Ser83Phe mutant lacking porins by microdilution method; details: for MIC: Klebsiella pneumoniae, C2
Escherichia coli [21] = test: Antimicrobial activity against qnrA1 expressing Escherichia coli J53/pMG252 GyrA/ParC mutant expressing porins by microdilution method; format: functional
Escherichia coli [22] = test: Antimicrobial activity against qnrA1 expressing Escherichia coli J53/pN5 GyrA/ParC mutant expressing porins by microdilution method; format: functional
Method in brief: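 Broth microdilution MIC, in μg/ml, with ciprofloxacin, levofloxacin or moxifloxacin against the E. coli J53 transconjugant carrying qnrA1.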

Escherichia coli [23] = test: Antimicrobial activity against qnrA1 expressing Escherichia coli J53/p1960 GyrA/ParC mutant expressing porins by microdilution method; format: functional
Escherichia coli [24] = test: Antimicrobial activity against qnrA1 expressing Escherichia coli DH10B GyrA/ParC mutant expressing porins by microdilution method; format: functional
Escherichia coli [25] = test: Antimicrobial activity against Escherichia coli J53 GyrA/ParC mutant expressing porins by microdilution method; format: functional
Escherichia coli [26] = test: Antimicrobial activity against Escherichia coli J53/p1132 negative GyrA/ParC mutant expressing porins by microdilution method; format: functional

## O=C(O)c1cn(C2CC2)c2cc(N3CCNCC3)c(F)cc2c1=O [CIPROFLOXACIN]
Klebsiella pneumoniae [1]
  MPC: 16 µg/mL
  MIC: 2 µg/mL (≈ 6.04 µM)
Klebsiella pneumoniae [2]
  MIC: 16 µg/mL (≈ 48.3 µM)
Klebsiella pneumoniae [3]
  MPC: 4 µg/mL
  MIC: 0.25 µg/mL (≈ 0.754 µM)
Klebsiella pneumoniae [4]
  MIC: 8 µg/mL (≈ 24.1 µM)
Klebsiella pneumoniae [5]
  MPC: 64 µg/mL
  MIC: 1 µg/mL (≈ 3.02 µM)
Klebsiella pneumoniae [6]
  MIC: 32 µg/mL (≈ 96.6 µM)
Klebsiella pneumoniae [7]
  MPC: 32 µg/mL
  MIC: 4 µg/mL (≈ 12.1 µM)
Klebsiella pneumoniae [8]
  MIC: 16 µg/mL (≈ 48.3 µM)
Escherichia coli [9]
  MPC: 0.015 µg/mL
Escherichia coli [10]
  MPC: 0.015 µg/mL
Escherichia coli [11]
  MPC: 2 µg/mL
Escherichia coli [12]
  MPC: 0.06 µg/mL
Escherichia coli [13]
  MPC: 4 µg/mL
Escherichia coli [14]
  MPC: 4 µg/mL
Escherichia coli [15]
  MPC: 4 µg/mL
Escherichia coli [16]
  MPC: 0.06 µg/mL
Klebsiella pneumoniae [17]
  MIC: 4 µg/mL (≈ 12.1 µM)
Klebsiella pneumoniae [18]
  MPC: 128 µg/mL
  MIC: 2 µg/mL (≈ 6.04 µM)
Klebsiella pneumoniae [19]
  MIC: 64 µg/mL (≈ 193 µM)
Klebsiella pneumoniae [20]
  MPC: 8 µg/mL
  MIC: 0.25 µg/mL (≈ 0.754 µM)

## C[C@H]1COc2c(N3CCN(C)CC3)c(F)cc3c(=O)c(C(=O)O)cn1c23.C[C@H]1COc2c(N3CCN(C)CC3)c(F)cc3c(=O)c(C(=O)O)cn1c23.O [LEVOFLOXACIN]
Klebsiella pneumoniae [1]
  MPC: 16 µg/mL
  MIC: 2 µg/mL
Klebsiella pneumoniae [2]
  MIC: 16 µg/mL
Klebsiella pneumoniae [3]
  MPC: 4 µg/mL
Klebsiella pneumoniae [4]
  MIC: 8 µg/mL
Klebsiella pneumoniae [5]
  MPC: 64 µg/mL
  MIC: 2 µg/mL
Klebsiella pneumoniae [6]
  MIC: 64 µg/mL
Klebsiella pneumoniae [7]
  MPC: 32 µg/mL
  MIC: 4 µg/mL
Klebsiella pneumoniae [8]
  MIC: 16 µg/mL
Escherichia coli [9]
  MPC: 0.015 µg/mL
  MIC: 0.004 µg/mL
Escherichia coli [10]
  MPC: 0.015 µg/mL
  MIC: 0.004 µg/mL
Escherichia coli [11]
  MPC: 2 µg/mL
  MIC: 0.125 µg/mL
Escherichia coli [12]
  MPC: 0.06 µg/mL
Escherichia coli [13]
  MPC: 4 µg/mL
  MIC: 0.25 µg/mL
Escherichia coli [21]
  MIC: 2 µg/mL
Escherichia coli [14]
  MPC: 4 µg/mL
  MIC: 0.125 µg/mL
Escherichia coli [22]
  MIC: 4 µg/mL
Escherichia coli [15]
  MPC: 4 µg/mL
  MIC: 0.125 µg/mL
Escherichia coli [23]
  MIC: 2 µg/mL
Escherichia coli [16]
  MPC: 0.06 µg/mL
Klebsiella pneumoniae [17]
  MIC: 8 µg/mL
Klebsiella pneumoniae [18]
  MPC: 128 µg/mL
  MIC: 2 µg/mL
Klebsiella pneumoniae [19]
  MIC: 64 µg/mL
Klebsiella pneumoniae [20]
  MPC: 8 µg/mL
  MIC: 0.25 µg/mL

## COc1c(N2C[C@@H]3CCCN[C@@H]3C2)c(F)cc2c(=O)c(C(=O)O)cn(C3CC3)c12 [MOXIFLOXACIN]
Klebsiella pneumoniae [1]
  MPC: 32 µg/mL
  MIC: 4 µg/mL (≈ 9.96 µM)
Klebsiella pneumoniae [2]
  MIC: 32 µg/mL (≈ 79.7 µM)
Klebsiella pneumoniae [3]
  MPC: 16 µg/mL
  MIC: 0.5 µg/mL (≈ 1.25 µM)
Klebsiella pneumoniae [4]
  MIC: 4 µg/mL (≈ 9.96 µM)
Klebsiella pneumoniae [5]
  MIC: 2 µg/mL (≈ 4.98 µM)
Klebsiella pneumoniae [6]
  MIC: 16 µg/mL (≈ 39.9 µM)
Klebsiella pneumoniae [7]
  MPC: 32 µg/mL
  MIC: 8 µg/mL (≈ 19.9 µM)
Klebsiella pneumoniae [8]
  MIC: 16 µg/mL (≈ 39.9 µM)
Escherichia coli [9]
  MPC: 0.06 µg/mL
  MIC: 0.002 µg/mL (≈ 0.00498 µM)
Escherichia coli [10]
  MPC: 0.06 µg/mL
  MIC: 0.002 µg/mL (≈ 0.00498 µM)
Escherichia coli [11]
  MPC: 2 µg/mL
  MIC: 0.125 µg/mL (≈ 0.311 µM)
Escherichia coli [24]
  MIC: 0.5 µg/mL (≈ 1.25 µM)
Escherichia coli [12]
  MPC: 0.125 µg/mL
Escherichia coli [12]; Escherichia coli, J53
  MIC: 0.015 µg/mL (≈ 0.0374 µM)
Escherichia coli [25]
  MIC: 0.5 µg/mL (≈ 1.25 µM)
Escherichia coli [13]
  MPC: 4 µg/mL
  MIC: 0.5 µg/mL (≈ 1.25 µM)
Escherichia coli [14]
  MPC: 4 µg/mL
  MIC: 0.125 µg/mL (≈ 0.311 µM)
Escherichia coli [15]
  MPC: 4 µg/mL
  MIC: 0.125 µg/mL (≈ 0.311 µM)
Escherichia coli [23]
  MIC: 4 µg/mL (≈ 9.96 µM)
Escherichia coli [16]
  MPC: 0.25 µg/mL
Escherichia coli [16]; Escherichia coli, J53
  MIC: 0.015 µg/mL (≈ 0.0374 µM)
Escherichia coli [26]
  MIC: 0.25 µg/mL (≈ 0.623 µM)
Klebsiella pneumoniae [17]
  MIC: 2 µg/mL (≈ 4.98 µM)
Klebsiella pneumoniae [18]
  MIC: 1 µg/mL (≈ 2.49 µM)
Klebsiella pneumoniae [19]
  MIC: 32 µg/mL (≈ 79.7 µM)
Klebsiella pneumoniae [20]
  MPC: 4 µg/mL
  MIC: 0.125 µg/mL (≈ 0.311 µM)
